Data as given in ChEMBL document CHEMBL1142436, “Design and synthesis of 4-substituted indolo[3,2-e][1,2,3]triazolo[1,5-a]pyrimidine derivatives with antitumor activity” (2008).

Legend:
Assay type in all cases: functional
HCT-116 = assay: Growth inhibition of human HCT116 cells after 48 hrs; details: HCT-116, 48 h
Summary of the method: (§1)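 NCI ~60-line screen. Cells were grown in RPMI 1640 with 5% FBS and 2 mM L-glutamine and plated at 5000–40000 cells/well. After a 24 h preincubation, five drug concentrations from DMSO stocks were added for 48 h at 37 °C. Cells were TCA-fixed, stained with SRB and read at 515 nm. GI50 was taken from time-zero and control absorbances and reported as pGI50.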

MOLT-4 = assay: Growth inhibition of human MOLT4 cells after 48 hrs; details: MOLT-4, 48 h; summary of the method: as §1
HCT-15 = assay: Growth inhibition of human HCT15 cells after 48 hrs; details: HCT-15, 48 h; summary of the method: as §1
SNB-19 = assay: Growth inhibition of human SNB19 cells after 48 hrs; details: SNB-19, 48 h
Summary of the method: (§2)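 NCI 60-line screen: cells in RPMI 1640 with 5% FBS and 2 mM L-glutamine, plated at 5000–40000 cells/well, grown 24 h (37 °C, 5% CO₂), then exposed to five 10-fold or ½-log dilutions (DMSO stock) for 48 h. Fixed with TCA (final 10% for adherent cells, 16% for suspension cells), then SRB stained with absorbance at 515 nm. GI50 from percentage growth relative to time-zero and control wells.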

SF-295 = assay: Growth inhibition of human SF295 cells after 48 hrs; details: SF-295, 48 h; summary of the method: as §1
SN12C = assay: Growth inhibition of human SN12C cells after 48 hrs; summary of the method: as §2
UACC-257 = assay: Growth inhibition of human UACC257 cells after 48 hrs; details: UACC-257, 48 h; summary of the method: as §2
MCF7 = assay: Growth inhibition of human MCF7 cells after 48 hrs; details: MCF7, 48 h; summary of the method: as §1
[1] = Growth inhibition of human HS578T cells after 48 hrs; details: Hs-578T; summary of the method: as §1
RPMI-8226 = assay: Growth inhibition of human RPMI8226 cells after 48 hrs; details: RPMI-8226, 48 h; summary of the method: as §1
SK-MEL-28 = assay: Growth inhibition of human SK-MEL28 cells after 48 hrs; details: SK-MEL-28, 48 h; summary of the method: as §1
HL-60 = assay: Growth inhibition of human HL60 cells after 48 hrs; details: HL-60, 48 h; summary of the method: as §1
A549 = assay: Growth inhibition of human A549 cells after 48 hrs; details: A549, 48 h; summary of the method: as §1
NCI-H322M = assay: Growth inhibition of human NCI-H322M cells after 48 hrs; summary of the method: as §1
HT-29 = assay: Growth inhibition of human HT29 cells after 48 hrs; details: HT-29, 48 h; summary of the method: as §1
DU-145 = assay: Growth inhibition of human DU145 cells after 48 hrs; details: DU-145, 48 h; summary of the method: as §1
SK-MEL-5 = assay: Growth inhibition of human SK-MEL5 cells after 48 hrs; details: SK-MEL-5, 48 h; summary of the method: as §1
NCI-H226 = assay: Growth inhibition of human NCI-H226 cells after 48 hrs; details: NCI-H226, 48 h; summary of the method: as §1
KM12 = assay: Growth inhibition of human KM12 cells after 48 hrs; details: KM12, 48 h; summary of the method: as §1
HCC 2998 = assay: Growth inhibition of human HCC2998 cells after 48 hrs; details: HCC 2998, 48 h; summary of the method: as §1
CAKI-1 = assay: Growth inhibition of human CAKI1 cells after 48 hrs; details: CAKI-1, 48 h; summary of the method: as §1
CCRF-CEM = assay: Growth inhibition of human CCRF-CEM cells after 48 hrs; summary of the method: as §1
OVCAR-8 = assay: Growth inhibition of human OVCAR8 cells after 48 hrs; details: OVCAR-8, 48 h; summary of the method: as §1
NCI-H522 = assay: Growth inhibition of human NCI-H522 cells after 48 hrs; details: NCI-H522, 48 h, read-out: pTGI (converted); summary of the method: as §1
A498 = assay: Growth inhibition of human A498 cells after 48 hrs; details: A498, 48 h; summary of the method: as §1
UACC-62 = assay: Growth inhibition of human UACC62 cells after 48 hrs; details: UACC-62, 48 h; summary of the method: as §2
OVCAR-3 = assay: Growth inhibition of human OVCAR-3 cells after 48 hrs; details: OVCAR-3, 48 h; summary of the method: as §1
NCI-H460 = assay: Growth inhibition of human NCI-H460 cells after 48 hrs; details: NCI-H460, 48 h; summary of the method: as §1
M14 = assay: Growth inhibition of human M14 cells after 48 hrs; details: M14, 48 h; summary of the method: as §1
OVCAR-5 = assay: Growth inhibition of human OVCAR5 cells after 48 hrs; details: OVCAR-5, 48 h; summary of the method: as §1
RXF 393 = assay: Growth inhibition of human RXF393 cells after 48 hrs; details: RXF 393, 48 h; summary of the method: as §1
U-251 = assay: Growth inhibition of human U251 cells after 48 hrs; details: U-251, 48 h; summary of the method: as §2
MDA-MB-231 = assay: Growth inhibition of human MDA-MB-231 cells after 48 hrs; details: MDA-MB-231, 48 h; summary of the method: as §1
ACHN = assay: Growth inhibition of human ACHN cells after 48 hrs; summary of the method: as §1

Structure (SMILES): CCCCN(CCCC)CCCn1c(=O)c2c3ccccc3n(C)c2n2nnc(-c3ccccc3)c12
- GI50 (HCT-116): 18.6 µM
- TGI (HCT-116; read-out: pTGI (converted)): > 100 µM
- GI50 (MOLT-4): 13.8 µM
- TGI (MOLT-4; read-out: pTGI (converted)): > 100 µM
- GI50 (HCT-15): 20.9 µM
- TGI (HCT-15; read-out: pTGI): > 100 µM
- GI50 (SNB-19): > 100 µM
- TGI (SNB-19; read-out: pTGI (converted)): > 100 µM
- GI50 (SF-295): 31.6 µM
- TGI (SF-295; read-out: pTGI (converted)): > 100 µM
- GI50 (SN12C): 19.5 µM
- TGI (SN12C; read-out: pTGI (converted)): 95.5 µM
- GI50 (UACC-257): 28.8 µM
- TGI (UACC-257; read-out: pTGI (converted)): 83.2 µM
- GI50 (MCF7): 37.2 µM
- TGI (MCF7; read-out: pTGI (converted)): > 100 µM
- GI50 [1]: 38.9 µM
- TGI ([1]; read-out: pTGI (converted)): > 100 µM
- GI50 (RPMI-8226): 6.03 µM
- TGI (RPMI-8226; read-out: pTGI (converted)): 49 µM
- GI50 (SK-MEL-28): > 100 µM
- TGI (SK-MEL-28; read-out: pTGI (converted)): > 100 µM
- GI50 (HL-60): 2.57 µM
- TGI (HL-60; read-out: pTGI (converted)): 41.7 µM
- GI50 (A549): 43.7 µM
- TGI (A549; read-out: pTGI (converted)): > 100 µM
- GI50 (NCI-H322M): 28.8 µM
- TGI (NCI-H322M; read-out: pTGI (converted)): > 100 µM
- GI50 (HT-29): 7.76 µM
- TGI (HT-29; read-out: pTGI (converted)): 36.3 µM
- GI50 (DU-145): 47.9 µM
- TGI (DU-145; read-out: pTGI (converted)): > 100 µM
- GI50 (SK-MEL-5): 31.6 µM
- TGI (SK-MEL-5; read-out: pTGI (converted)): > 100 µM
- GI50 (NCI-H226): 57.5 µM
- TGI (NCI-H226; read-out: pTGI): > 100 µM
- GI50 (KM12): 33.9 µM
- TGI (KM12; read-out: pTGI (converted)): > 100 µM
- GI50 (HCC 2998): 20.4 µM
- TGI (HCC 2998; read-out: pTGI (converted)): > 100 µM
- GI50 (CAKI-1): 50.1 µM
- TGI (CAKI-1; read-out: pTGI (converted)): > 100 µM
- GI50 (CCRF-CEM): 4.17 µM
- TGI (CCRF-CEM; read-out: pTGI (converted)): 91.2 µM
- GI50 (OVCAR-8): 39.8 µM
- TGI (OVCAR-8; read-out: pTGI (converted)): > 100 µM
- TGI (NCI-H522): 10.7 µM
- GI50 (A498): 42.7 µM
- TGI (A498; read-out: pTGI (converted)): > 100 µM
- GI50 (UACC-62): 22.4 µM
- TGI (UACC-62; read-out: pTGI (converted)): 85.1 µM
- GI50 (OVCAR-3): 49 µM
- TGI (OVCAR-3; read-out: pTGI (converted)): > 100 µM
- GI50 (NCI-H460): 40.7 µM
- TGI (NCI-H460; read-out: pTGI (converted)): > 100 µM
- GI50 (M14): 21.4 µM
- TGI (M14; read-out: pTGI (converted)): > 100 µM
- GI50 (OVCAR-5): 22.4 µM
- TGI (OVCAR-5; read-out: pTGI (converted)): > 100 µM
- GI50 (RXF 393): 14.1 µM
- TGI (RXF 393; read-out: pTGI (converted)): 42.7 µM
- GI50 (U-251): 33.1 µM
- TGI (U-251; read-out: pTGI (converted)): > 100 µM
- GI50 (MDA-MB-231): 36.3 µM
- TGI (MDA-MB-231; read-out: pTGI (converted)): > 100 µM
- GI50 (ACHN): 34.7 µM
- TGI (ACHN; read-out: pTGI (converted)): > 100 µM
